Results: ChEMBL document CHEMBL4406880, “Design, synthesis, and bioactivity of dihydropyrimidine derivatives as kinesin spindle protein inhibitors” (Bioorg Med Chem, 2019)

What was measured:
Assay type in all cases: functional
K562 = test: Growth inhibition of human K562 cells incubated for 48 hrs by sulforhodamine B assay; conditions: K562, 48 h
In short: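 NCI-60 five-dose SRB assay in RPMI 1640 with 5% FBS, 37 °C, 5% CO2. Compound given at five tenfold dilutions, 0.01–100 µM, for 48 h. Adherent cells fixed with TCA, suspension cells with 16% final TCA. Bound SRB read at 515 nm and growth calculated against time-zero and untreated controls. GI50 taken from dose–response curves as the concentration giving a 50% decrease in net cell growth.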

SF-295 [1] = test: Growth inhibition of human SF295 cells incubated for 48 hrs by sulforhodamine B assay; conditions: SF-295, 48 h
In short: (§1)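 NCI-60 five-dose SRB assay. Cells were exposed for 48 h to tenfold dilutions of 0.01, 0.1, 1, 10 and 100 µM, in RPMI 1640 with 5% FBS. Plates fixed with TCA at the time of drug addition served as the time-zero reference. GI50 is the concentration giving a 50% reduction in net growth. TGI is total growth inhibition. LC50 is a net 50% loss of the initial cells.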

SNB-75 = test: Growth inhibition of human SNB75 cells incubated for 48 hrs by sulforhodamine B assay; conditions: SNB-75, 48 h; in short: as §1
UACC-257 = test: Growth inhibition of human UACC257 cells incubated for 48 hrs by sulforhodamine B assay; conditions: UACC-257, 48 h; in short: as §1
SN12C = test: Growth inhibition of human SN12C cells incubated for 48 hrs by sulforhodamine B assay
In short: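 NCI-60 five-dose assay, SRB end-point, same culture conditions. Compound is tested at tenfold dilutions of 0.01, 0.1, 1, 10 and 100 µM for 48 h at 37 °C, with DMSO/PBS vehicle controls. Percentage growth at each concentration is taken against untreated cells and a time-zero plate. GI50 is 50% net growth decrease, TGI is total growth inhibition, and LC50 is 50% loss of initial cells.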

MDA-MB-435 [2] = test: Growth inhibition of human MDA-MB-435 cells assessed as cell viability at 100 uM incubated for 48 hrs by sulforhodamine B assay; conditions: MDA-MB-435, 48 h, read-out: Activity
Malme-3M [3] = test: Growth inhibition of human MALME-3M cells assessed as cell viability at 100 uM incubated for 48 hrs by sulforhodamine B assay; conditions: read-out: Activity
SNB-19 = test: Growth inhibition of human SNB19 cells assessed as cell viability at 100 uM incubated for 48 hrs by sulforhodamine B assay; conditions: SNB-19, 48 h, read-out: Activity
MDA-MB-468 = test: Growth inhibition of human MDA-MB-468 cells assessed as cell viability at 1 uM incubated for 48 hrs by sulforhodamine B assay; conditions: MDA-MB-468, 48 h, read-out: Activity
ACHN = test: Growth inhibition of human ACHN cells assessed as cell viability at 1 uM incubated for 48 hrs by sulforhodamine B assay; conditions: read-out: Activity
In short: (§2)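 NCI-60 five-dose mode: five tenfold dilutions (0.01, 0.1, 1, 10, 100 µM) are applied for 48 h to cells in RPMI 1640 with 5% FBS at 37 °C. Endpoint is TCA fixation with sulforhodamine B read at 515 nm. % growth comes from the 0 h and control absorbances. GI50 is the concentration giving a 50% reduction in net cell growth.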

786-0 [4] = test: Growth inhibition of human 786-0 cells assessed as cell viability at 1 uM incubated for 48 hrs by sulforhodamine B assay; conditions: 786-0, 48 h, read-out: Activity; in short: as §2
IGROV-1 = test: Growth inhibition of human IGROV1 cells assessed as cell viability at 1 uM incubated for 48 hrs by sulforhodamine B assay; conditions: IGROV-1, 48 h, read-out: Activity
SF-295 [5] = test: Growth inhibition of human SF295 cells assessed as cell viability at 1 uM incubated for 48 hrs by sulforhodamine B assay; conditions: SF-295, 48 h, read-out: Activity
NCI-H522 = test: Growth inhibition of human NCI-H522 cells assessed as cell viability at 1 uM incubated for 48 hrs by sulforhodamine B assay; conditions: NCI-H522, 48 h, read-out: Activity
BT-549 = test: Growth inhibition of human BT549 cells assessed as cell viability at 0.1 uM incubated for 48 hrs by sulforhodamine B assay; conditions: BT-549, 48 h, read-out: Activity
786-0 [6] = test: Growth inhibition of human 786-0 cells assessed as cell viability at 0.1 uM incubated for 48 hrs by sulforhodamine B assay; conditions: 786-0, 48 h, read-out: Activity; in short: as §2
Malme-3M [7] = test: Growth inhibition of human MALME-3M cells assessed as cell viability at 0.1 uM incubated for 48 hrs by sulforhodamine B assay; conditions: read-out: Activity
SF-268 = test: Growth inhibition of human SF268 cells assessed as cell viability at 0.1 uM incubated for 48 hrs by sulforhodamine B assay; conditions: SF-268, 48 h, read-out: Activity
HOP-92 = test: Growth inhibition of human HOP92 cells assessed as cell viability at 0.1 uM incubated for 48 hrs by sulforhodamine B assay; conditions: HOP-92, 48 h, read-out: Activity
SR = test: Growth inhibition of human SR cells assessed as cell viability at 0.1 uM incubated for 48 hrs by sulforhodamine B assay; conditions: read-out: Activity
Hs-578T = test: Growth inhibition of human Hs 578T cells assessed as cell viability at 0.001 uM incubated for 48 hrs by sulforhodamine B assay relative to control; conditions: read-out: Activity
PC-3 = test: Growth inhibition of human PC3 cells assessed as cell viability at 0.001 uM incubated for 48 hrs by sulforhodamine B assay relative to control; conditions: PC-3, 48 h, read-out: Activity
MDA-MB-435 [8] = test: Growth inhibition of human MDA-MB-435 cells assessed as cell viability at 0.001 uM incubated for 48 hrs by sulforhodamine B assay relative to control; conditions: MDA-MB-435, 48 h, read-out: Activity
HL-60(TB) = test: Growth inhibition of human HL-60(TB) cells assessed as cell viability at 0.001 uM incubated for 48 hrs by sulforhodamine B assay relative to control; conditions: HL-60, 48 h, read-out: Activity
MCF7 = test: Growth inhibition of human MCF7 cells assessed as cell viability at 100 uM incubated for 48 hrs by sulforhodamine B assay; conditions: MCF7, 48 h, read-out: Activity
[9] = read-out: LC50 (the source's name)
[10] = read-out: pLC50 (the source's name) (converted)

Question: How did the GI50 (K562; read-out: GI50) turn out when `CC1=C(C(=O)OCc2ccccc2)C(c2ccc3c(c2)OCO3)n2c(nc3ccccc32)N1` (racemic) was run?
Answer: 340 nM

Question: What about the CC50 (K562; [9]) of the same compound?
Answer: > 100000 nM

Question: And the TGI (K562; read-out: TGI)?
Answer: > 100000 nM

Question: What about the GI50 (K562; read-out: pGI50 (converted)) of the same compound?
Answer: 347 nM

Question: What about the CC50 (K562; [10]) of the same compound?
Answer: > 100000 nM

Question: What about the TGI (K562; read-out: pTGI) of the same compound?
Answer: > 100000 nM

Question: What about the GI50 (SF-295 [1]; read-out: GI50) of the same compound?
Answer: 330 nM

Question: What about the LC50 (concentration causing 50% net loss of initial cells) (SF-295 [1]; read-out: LC50) of the same compound?
Answer: > 100000 nM

Question: What about the TGI (SF-295 [1]; read-out: TGI) of the same compound?
Answer: > 100000 nM

Question: What about the GI50 (SF-295 [1]; read-out: pGI50 (converted)) of the same compound?
Answer: 331 nM

Question: What about the LC50 (concentration causing 50% net loss of initial cells) (SF-295 [1]; read-out: pLC50 (converted)) of the same compound?
Answer: > 100000 nM

Question: And the TGI (SF-295 [1]; read-out: pTGI)?
Answer: > 100000 nM

Question: And the GI50 (SNB-75; read-out: GI50)?
Answer: 220 nM

Question: And the LC50 (concentration giving 50% net loss of initial cells) (SNB-75; read-out: LC50)?
Answer: > 100000 nM

Question: What about the TGI (SNB-75; read-out: TGI) of the same compound?
Answer: 800 nM

Question: And the GI50 (SNB-75; read-out: pGI50 (converted))?
Answer: 214 nM

Question: And the LC50 (concentration giving 50% net loss of initial cells) (SNB-75; read-out: pLC50 (converted))?
Answer: > 100000 nM

Question: And the TGI (SNB-75; read-out: pTGI (converted))?
Answer: 794 nM

Question: And the GI50 (UACC-257; read-out: GI50)?
Answer: 980 nM

Question: And the LC50 (concentration killing 50% of the initial cells) (UACC-257; read-out: LC50)?
Answer: > 100000 nM

Question: And the TGI (UACC-257; read-out: TGI)?
Answer: > 100000 nM

Question: What about the GI50 (UACC-257; read-out: pGI50 (converted)) of the same compound?
Answer: 977 nM

Question: And the LC50 (concentration killing 50% of the initial cells) (UACC-257; read-out: pLC50 (converted))?
Answer: > 100000 nM

Question: What about the TGI (UACC-257; read-out: pTGI) of the same compound?
Answer: > 100000 nM

Question: And the CC50 (SN12C; [9])?
Answer: > 100000 nM

Question: What about the TGI (SN12C; read-out: TGI) of the same compound?
Answer: > 100000 nM

Question: And the CC50 (SN12C; [10])?
Answer: > 100000 nM

Question: And the TGI (SN12C; read-out: pTGI)?
Answer: > 100000 nM

Question: What about the viability at 100 µM (MDA-MB-435 [2]) of the same compound?
Answer: -7%

Question: What about the viability at 100 µM (Malme-3M [3]) of the same compound?
Answer: 20%

Question: What about the viability at 100 µM (SNB-19) of the same compound?
Answer: 28%

Question: What about the viability at 1 µM (MDA-MB-468) of the same compound?
Answer: -9%

Question: And the viability at 1 µM (ACHN)?
Answer: 39%

Question: What about the viability at 1 µM (786-0 [4]) of the same compound?
Answer: 27%

Question: And the viability at 1 µM (IGROV-1)?
Answer: 39%

Question: And the viability at 1 µM (SF-295 [5])?
Answer: 16%

Question: What about the viability at 1 µM (NCI-H522) of the same compound?
Answer: 3%

Question: And the viability at 0.1 µM (BT-549)?
Answer: 87%

Question: What about the viability at 0.1 µM (786-0 [6]) of the same compound?
Answer: 97%

Question: What about the viability at 0.1 µM (Malme-3M [7]) of the same compound?
Answer: 87%

Question: And the viability at 0.1 µM (SF-268)?
Answer: 94%

Question: And the viability at 0.1 µM (HOP-92)?
Answer: 70%

Question: What about the viability at 0.1 µM (SR) of the same compound?
Answer: 75%

Question: What about the viability at 0.001 µM (Hs-578T) of the same compound?
Answer: 87%

Question: And the viability at 0.001 µM (PC-3)?
Answer: 89%

Question: What about the viability at 0.001 µM (MDA-MB-435 [8]) of the same compound?
Answer: 93%

Question: And the viability at 0.001 µM (HL-60(TB))?
Answer: 95%

Question: And the viability at 100 µM (MCF7)?
Answer: 7%
